Measured values gathered from unrelated publications.
Protocols differ between the studies behind these lines.
ADORA2A: Adenosine receptor A2a (ADORA2A, Homo sapiens, UniProt P29274)
HTR2A: 5-hydroxytryptamine receptor 2A (HTR2A, Homo sapiens, UniProt P28223)
HDAC2: Histone deacetylase 2 (HDAC2, Homo sapiens, UniProt Q92769)

target	test	endpoint	value	Structure (SMILES)
ADORA2A	ligand displacement, radioligand	Ki	> 10 µM	N#C[C@@]12C[C@@H]1[C@@H](n1cnc3c(N[C@@H](C4CCC4)C4CC4)nc(I)nc31)[C@H](O)[C@@H]2O
ADORA2A	G protein activation, agonist	EC50	6.4 µM	CC(C)=CCNc1ncnc2c1ncn2[C@@H]1O[C@H](CO)[C@@H](O)[C@H]1O
HTR2A	calcium signal, antagonist	IC50	13.2 µM	COc1ccccc1CC1CCN(CC(=O)c2cc(C)[nH]c2C)C1 (stereo not drawn)
HTR2A	ligand displacement, radioligand	Ki	4.9 µM	N#C[C@@]12C[C@@H]1[C@@H](n1cnc3c(NCc4cccc(Cl)c4)nc(I)nc31)[C@H](O)[C@@H]2O
HDAC2	enzyme activity, inhibitor, fluorescence	Ki	1.31 µM	O=C(NO)c1cncc(OS(=O)(=O)Oc2ccc(C(F)(F)F)cc2)c1
CLEC4E (Homo sapiens, UniProt Q9ULY5)	binding, BLI	Kd	1.59 µM	C=CCO[C@H]1O[C@H](CO)[C@@H](OP(=O)(O)O[C@H]2O[C@H](CO)[C@@H](O)[C@H](O)[C@@H]2O)[C@H](O)[C@@H]1O
HDAC2	enzyme activity, inhibitor, fluorescence	Ki	0.105 µM	O=C(/C=C/c1cccc(OS(=O)(=O)Oc2ccc(C(F)(F)F)cc2)c1)NO
ADORA2A	G protein activation, agonist	EC50	3.2 µM	CN(C)c1ncnc2c1ncn2[C@@H]1O[C@H](CO)[C@@H](O)[C@H]1O
HTR2A	calcium signal, antagonist	IC50	31.7 µM	Cc1[nH]c2ccccc2c1SCCNC(=O)C1NCCC1C1CC1 (stereo not drawn)
